Reference: PubChem BioAssay AID651576 (The Scripps Research Institute Molecular Screening Center, 2012)
Active and inactive are the calls of the source.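 How the source made its calls: active means inhibition of at least 50%, averaged over three replicate wells; inactive means inhibition below 50%.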

Each compound was assayed on HCV core protein (core106) dimerization, Hepatitis C virus (assay: HCV core106 dimerization inhibitors, late-stage follow-up, biochemical, AlphaScreen luminescence, single dose 15 µM, powder samples (AID 651576)). Conditions: AlphaScreen GST/Flag-core106 dimerization, at 15 µM, stronger effect = higher value.
How it was run: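 material = HCV core106 dimerization between GST-tagged and Flag-tagged core106 proteins | medium = HEPES pH 7.5 with DTT and CHAPS | probe or stimulus = acceptor and donor beads at 20 µg/mL each | timing = protein preincubation 1 h at room temperature, 1 h per bead step | technique = AlphaScreen luminescence | evaluation = percent signal inhibition relative to uninhibited control wells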

Question: How did the inhibition turn out when `Cc1ccc(Cc2c(C)nc3nc(SCC(=O)NCCNC(=O)CSc4nc5nc(C)c(Cc6ccc(C)cc6)c(C)n5n4)nn3c2C)cc1` was run?
Answer: 52%

Question: With `C=CCN1CCN(CCNC(=O)CSc2nc3nc(C)c(Cc4ccc(C)cc4)c(C)n3n2)CC1` as the compound, how does the inhibition read?
Answer: < 50% (inactive)

Question: Which inhibition does the source give for `Cc1ccc(Cc2c(CCc3ccccc3)nc3nc(SC(Cc4ccccc4)C(=O)NCCN4CCOCC4)nn3c2C)cc1` (centres undefined) here?
Answer: 85%

Question: Which inhibition does the source give for `Cc1ccc(Cc2c(C)nc3nc(SCC(=O)NCCN4CCCN(S(C)(=O)=O)CC4)nn3c2C)cc1` here?
Answer: 53%
